Published values from different studies.
Lines come from different studies, so protocols differ. ≈ marks a conversion by molar mass, not a printed value.

For `Cc1ncc(C)n2nc(/C=C/c3nc(N4CCCC4)cc(N4CCOCC4)n3)nc12`, the Tmax was 1.2 h (male beagle dog, plasma; oral, 0.3 mg/kg).
`CCCCCCCCCCCC(=O)OC[C@@H](COP(=O)(O)OCCNC(=O)c1ccc(Cn2c(=O)[nH]c3c(N)nc(OCCOC)nc32)cc1)OC(=O)CCCCCCCCCCC` has an MTD of 150 mg/kg (general toxicity; mouse; intravenous).
`C[C@H](N)Cn1ncc2ccc3c(c21)CCCO3` gave a pKa of 8.45 (potentiometric; water).
With `N=c1c2c(-c3ccccc3)c(-c3ccccc3)n(Cc3ccccc3)c2ncn1[C@H]1CC[C@H](O)CC1` the Tmax was about 15 h (male beagle dog, plasma; oral, 1 mg/kg, single dose).
With `C=C(CC)C(=O)c1ccc(OCC(=O)O)c(Cl)c1Cl` the MTD was 30 mg/kg (general toxicity; mouse; intraperitoneal).
For `CC(=O)N[C@@H](CC(N)=O)C(=O)N[C@@H](CC(N)=O)C(=O)N[C@@H](CC(C)C)C(=O)N[C@H]1CSSC[C@@H](C(=O)N[C@H](C(N)=O)[C@@H](C)O)NC(=O)[C@H](CCCNC(=N)N)NC(=O)[C@H](Cc2c[nH]cn2)NC(=O)[C@H](Cc2cccc3ccccc23)NC(=O)CNC(=O)[C@H](Cc2c[nH]c3ccccc23)NC(=O)[C@H](CC(=O)O)NC(=O)[C@H](CCC(N)=O)NC(=O)[C@H](Cc2cccc3ccccc23)NC(=O)[C@H](C(C)C)NC1=O`, the solubility was 270 µg/mL (≈ 136 µM) (PBS; pH 7.4).
With `COc1ccc(C2=Nn3c(nnc3-c3cc(-c4ccc(Cl)cc4)n[nH]3)SC2C)cc1` (stereo not shown) the MTD was 4 mg/kg (general toxicity; mouse; intravenous, 4 mg/kg, single dose).
`Nc1ncc(-c2nc(N3CCOCC3)nc(N3CCOCC3)n2)c(C(F)F)n1` gave a thermodynamic solubility of 13.9 µM (≈ 5.48 µg/mL) (shake flask; FeSSIF; 24 h).
`COc1ccnc(C(=O)N[C@H]2COC(=O)[C@H](Cc3ccccc3)[C@@H](OC(=O)C(C)C)[C@H](C)OC2=O)c1OCOC(=O)C(C)C` gave a pKa of 2.4.
`Cc1cc(C)nc(Nc2ncc(C(=O)NCCc3c(C)[nH]c4ccccc34)cn2)c1` has a pKa of 5.8.
`CC(=O)N[C@@H](CC(N)=O)C(=O)N[C@@H](CCCNC(=N)N)C(=O)N[C@@H](CC(C)C)C(=O)N[C@H]1CSSC[C@@H](C(=O)N[C@H](C(N)=O)[C@@H](C)O)NC(=O)[C@H](CCCNC(=N)N)NC(=O)[C@H](Cc2c[nH]cn2)NC(=O)[C@H](Cc2cccc3ccccc23)NC(=O)CNC(=O)[C@H](Cc2c[nH]c3ccccc23)NC(=O)[C@H](CC(=O)O)NC(=O)[C@H](CCC(N)=O)NC(=O)[C@H](Cc2c[nH]c3ccccc23)NC(=O)[C@H](C(C)C)NC1=O` gave a solubility of 340 µg/mL (≈ 169 µM) (PBS; pH 7.4).
For `CC(C)(C)c1cc(NC(=O)Nc2ccc(Oc3ccnc4[nH]c(=O)cnc34)cc2F)n(-c2ccccc2)n1`, the MTD was 40 mg/kg (general toxicity; CD-1 mouse; oral, single dose).
With `CCCC(CCC)NC(=O)c1ccc2c(c1)OCO2` the MTD was 700 mg/kg (general toxicity; Swiss mouse; intraperitoneal).
